Measured values published in ChEMBL document CHEMBL1938314, “Electrochemical and spectroscopic investigations of isoniazide and its analogs with ds.DNA at physiological pH: evaluation of biological activities” (Eur J Med Chem, 2012).
≈ marks a conversion by molar mass, not a printed value. Calls of active or inactive are those of the source. The rule behind the calls is not given here.

Columns and labels:
Escherichia coli [1] = assay: Antibacterial activity against Escherichia coli ATCC 15224 at 1 mg/ml after 24 hrs by agar well diffusion method; assay type: functional; settings: for zone of inhibition at 1000 µg/mL: ATCC 15224, 24 h, read-out: DIZ
Method in brief: (§1)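 Agar well diffusion. Strains grown in LB at 37 °C for 24 h; 0.75 ml broth culture seeded into 75 ml nutrient agar. 8 mm wells received 100 µl of sample at 1 mg/ml in DMSO. Incubated 37 °C for 24 h; inhibition zone diameter measured in mm. DMSO negative control; roxithromycin and cefixime (1 mg/ml) positive controls.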

Micrococcus luteus [2] = assay: Antibacterial activity against Micrococcus luteus ATCC 10240 at 1 mg/ml after 24 hrs by agar well diffusion method; assay type: functional; settings: for zone of inhibition at 1000 µg/mL: ATCC 10240, 24 h, read-out: DIZ; method in brief: as §1
Nucleic Acid [3] = assay: Binding affinity to chicken blood dsDNA assessed as decrease in current at 1 x 10 '-3 M at pH 4.7 by cyclic voltammetry; assay type: nucleic-acid assay; set-up: scale not given: the % may be the effect or the level left; settings: Gallus gallus
Method in brief: (§2)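 Cyclic voltammetry at glassy carbon electrode vs SCE. Compound 1 mM in acetate pH 4.7 or phosphate pH 7.4 buffer at 37 °C, argon-purged 10–15 min. Scanned −1 to +1.5 V at 100 mV/s before and after chicken blood DNA (10–50 µM final). Peak current decrease and Ep shift recorded; Kb derived from current decrease.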

Klebsiella aerogenes [4] = assay: Antibacterial activity against Enterobacter aerogenes ATCC 13048 after 24 hrs by agar well diffusion method; assay type: functional; settings: ATCC 13048, 24 h
Method in brief: (§3)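 MIC by agar well diffusion with serial dilutions. Strains grown in LB at 37 °C for 24 h. 0.75 ml broth culture mixed into 75 ml nutrient agar and poured; 8 mm wells cut, filled with test sample in DMSO. Plates incubated 37 °C for 24 h. DMSO served as negative control, roxithromycin and cefixime as positive controls.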

Klebsiella aerogenes [5] = assay: Antibacterial activity against Enterobacter aerogenes ATCC 13048 at 1 mg/ml after 24 hrs by agar well diffusion method; assay type: functional; settings: for zone of inhibition at 1000 µg/mL: ATCC 13048, 24 h, read-out: DIZ; method in brief: as §1
Nucleic Acid [6] = assay: Binding affinity to chicken blood dsDNA assessed as shift in Ep/mv at 1 x 10 '-3 M at pH 4.7 by cyclic voltammetry; assay type: nucleic-acid assay; settings: Gallus gallus; method in brief: as §2
Staphylococcus aureus [7] = assay: Antibacterial activity against Staphylococcus aureus ATCC 6538 after 24 hrs by agar well diffusion method; assay type: functional; settings: ATCC 6538, 24 h; method in brief: as §3
[8] = tested on: Bordetella bronchiseptica; assay: Antibacterial activity against Bordetella bronchiseptica ATCC 10580 at 1 mg/ml after 24 hrs by agar well diffusion method; assay type: functional; settings: for zone of inhibition at 1000 µg/mL: ATCC 10580, 24 h, read-out: DIZ; method in brief: as §1
Escherichia coli [9] = assay: Antibacterial activity against Escherichia coli ATCC 15224 after 24 hrs by agar well diffusion method; assay type: functional; settings: ATCC 15224, 24 h; method in brief: as §3
Nucleic Acid [10] = assay: Binding affinity to chicken blood dsDNA assessed as hyperchromic effect at 1.1 x 10 '-4 M at pH 4.7 by UV-spectroscopy; assay type: nucleic-acid assay; settings: Gallus gallus
Method in brief: (§4)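 Chicken blood DNA (A260/A280 >1.8) quantified at 260 nm (ε 6600). Compound held at 1.1 × 10^-4 M; DNA titrated 10–50 µM in acetate pH 4.7 or phosphate pH 7.4 buffer at 37 °C; UV absorbance recorded. Kb taken as intercept/slope of A0/(A−A0) vs 1/[DNA] (Benesi–Hildebrand); ΔG = −RTlnKb.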

Nucleic Acid [11] = assay: Enhancement of OH-radical-induced oxidative Escherichia coli pBR322 damage at 1000 ug/ml incubated for 1 hr in dark by agarose gel electrophoresis; assay type: nucleic-acid assay
Method in brief: (§5)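 pBR322 plasmid diluted in 50 mM phosphate buffer. 15 µl reactions held diluted plasmid, test compound (1000, 100 or 10 µg/ml), 2 mM FeSO4 and 30% H2O2. Incubated 37 °C for 1 h in dark. Controls: plasmid plus FeSO4/H2O2, and untreated plasmid. Run on 1% agarose in TBE, ethidium bromide stained; supercoiled band intensity compared with control.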

Nucleic Acid [12] = assay: Binding affinity to chicken blood dsDNA at pH 4.7 by cyclic voltammetry; assay type: nucleic-acid assay; settings: Gallus gallus; method in brief: as §2
Salmonella typhi [13] = assay: Antibacterial activity against Salmonella typhi ATCC 6539 at 1 mg/ml after 24 hrs by agar well diffusion method; assay type: functional, Salmonella enterica subsp. enterica serovar Typhi; settings: for zone of inhibition at 1000 µg/mL: Salmonella enterica, ATCC 6539, 24 h, read-out: DIZ; for diameter of the inhibition zone (DIZ): Salmonella enterica subsp. enterica serovar Typhi
Method in brief: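 Agar well diffusion. S. typhi ATCC 6539 grown in LB at 37 °C for 24 h, 0.75 ml broth culture seeded into 75 ml nutrient agar. 8 mm wells received 100 µl of sample at 1 mg/ml in DMSO. Plates incubated 37 °C for 24 h and inhibition zone diameter measured in mm. DMSO as negative control; roxithromycin and cefixime (1 mg/ml) as positive controls.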

Nucleic Acid [14] = assay: Binding affinity to chicken blood dsDNA at pH 7.4 by cyclic voltammetry; assay type: nucleic-acid assay; settings: Gallus gallus; method in brief: as §2
Nucleic Acid [15] = assay: Binding affinity to chicken blood dsDNA at pH 4.7 by UV-spectroscopy; assay type: nucleic-acid assay; settings: Gallus gallus; method in brief: as §4
Nucleic Acid [16] = assay: Binding affinity to chicken blood dsDNA assessed as decrease in current at 1 x 10 '-3 M at pH 7.4 by cyclic voltammetry; assay type: nucleic-acid assay; set-up: scale not given: the % may be the effect or the level left; settings: Gallus gallus; method in brief: as §2
Salmonella typhi [17] = assay: Antibacterial activity against Salmonella typhi ATCC 6539 after 24 hrs by agar well diffusion method; assay type: functional, Salmonella enterica subsp. enterica serovar Typhi; settings: Salmonella enterica, ATCC 6539, 24 h
Nucleic Acid [18] = assay: Antioxidant activity against OH-radical-induced oxidative Escherichia coli pBR322 damage at 10 to 100 ug/ml incubated for 1 hr in dark by agarose gel electrophoresis; assay type: nucleic-acid assay; method in brief: as §5
Nucleic Acid [19] = assay: Binding affinity to chicken blood dsDNA assessed as hyperchromic effect at 1.1 x 10 '-4 M at pH 7.4 by UV-spectroscopy; assay type: nucleic-acid assay; settings: Gallus gallus; method in brief: as §4
Nucleic Acid [20] = assay: Binding affinity to chicken blood dsDNA at pH 7.4 by UV-spectroscopy; assay type: nucleic-acid assay; settings: Gallus gallus; method in brief: as §4
Artemia = assay: Cytotoxicity against brine shrimps after 24 hr; assay type: functional; settings: read-out: LD50 (the source's name)
Method in brief: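 Brine shrimp lethality. Artemia salina hatched 48 h at room temperature in aerated artificial sea water (sea salt 38 g/l). Ten active nauplii per vial in 5 ml sea water with compound at 10, 100 and 1000 µg/ml final. Survivors counted after 24 h, run in triplicate. LD50 derived by Finney analysis.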

[21] = tested on: Bordetella bronchiseptica; assay: Antibacterial activity against Bordetella bronchiseptica ATCC 10580 after 24 hrs by agar well diffusion method; assay type: functional; settings: ATCC 10580, 24 h; method in brief: as §3
Nucleic Acid [22] = assay: Binding affinity to chicken blood dsDNA assessed as shift in Ep/mv at 1 x 10 '-3 M at pH 7.4 by cyclic voltammetry; assay type: nucleic-acid assay; settings: Gallus gallus; method in brief: as §2
Micrococcus luteus [23] = assay: Antibacterial activity against Micrococcus luteus ATCC 10240 after 24 hrs by agar well diffusion method; assay type: functional; settings: ATCC 10240, 24 h; method in brief: as §3
Staphylococcus aureus [24] = assay: Antibacterial activity against Staphylococcus aureus ATCC 6538 at 1 mg/ml after 24 hrs by agar well diffusion method; assay type: functional; settings: for zone of inhibition at 1000 µg/mL: ATCC 6538, 24 h, read-out: DIZ; method in brief: as §1
Nucleic Acid [25] = assay: Antioxidant activity against OH-radical-induced oxidative Escherichia coli pBR322 damage at 10 to 1000 ug/ml incubated for 1 hr in dark by agarose gel electrophoresis; assay type: nucleic-acid assay; method in brief: as §5
Nucleic Acid [26] = assay: Antioxidant activity against OH-radical-induced oxidative Escherichia coli pBR322 damage at 10 ug/ml incubated for 1 hr in dark by agarose gel electrophoresis; assay type: nucleic-acid assay; method in brief: as §5
Nucleic Acid [27] = assay: Antioxidant activity against OH-radical-induced oxidative Escherichia coli pBR322 damage at 100 to 1000 ug/ml incubated for 1 hr in dark by agarose gel electrophoresis; assay type: nucleic-acid assay; method in brief: as §5

## NNC(=O)c1ccc(O)cc1O
Escherichia coli [1]
  zone of inhibition at 1000 µg/mL: 25.1 mm
Micrococcus luteus [2]
  zone of inhibition at 1000 µg/mL: 18.2 mm
Nucleic Acid [3]
  Activity: 29.2%
Klebsiella aerogenes [4]
  MIC: 800 µg/mL (≈ 4760 µM)
Klebsiella aerogenes [5]
  zone of inhibition at 1000 µg/mL: 15.3 mm
Nucleic Acid [6]
  Activity: 20
Staphylococcus aureus [7]
  MIC: 200 µg/mL (≈ 1190 µM)
[8]
  zone of inhibition at 1000 µg/mL: 18.2 mm
Escherichia coli [9]
  MIC: 100 µg/mL (≈ 595 µM)
Nucleic Acid [10]
  Activity: Active
Nucleic Acid [11]
  Activity: Toxic
Nucleic Acid [12]
  Kb: 3.13 ×10⁴ /M
Salmonella typhi [13]
  zone of inhibition at 1000 µg/mL: 24.6 mm
Nucleic Acid [14]
  Kb: 1.31 ×10⁴ /M
Nucleic Acid [15]
  Kb: 2.02 ×10⁴ /M
Nucleic Acid [16]
  Activity: 26.1%
Salmonella typhi [17]
  MIC: 100 µg/mL (≈ 595 µM)
Nucleic Acid [18]
  Activity: Active
Nucleic Acid [19]
  Activity: Active
Nucleic Acid [20]
  Kb: 1.24 ×10⁴ /M
Artemia
  LC50: 419 µg/mL (≈ 2490 µM)
[21]
  MIC: 800 µg/mL (≈ 4760 µM)
Nucleic Acid [22]
  Activity: 37
Micrococcus luteus [23]
  MIC: 800 µg/mL (≈ 4760 µM)
Staphylococcus aureus [24]
  zone of inhibition at 1000 µg/mL: 13.4 mm

## C=CC1=C(C(=O)O)N2C(=O)[C@@H](NC(=O)/C(=N\OCC(=O)O)c3csc(N)n3)[C@H]2SC1 [CEFIXIME]
Escherichia coli [1]
  zone of inhibition at 1000 µg/mL: 40.5 mm
Micrococcus luteus [2]
  zone of inhibition at 1000 µg/mL: 38.7 mm
Klebsiella aerogenes [5]
  zone of inhibition at 1000 µg/mL: 16.1 mm
[8]
  zone of inhibition at 1000 µg/mL: 38.5 mm
Salmonella typhi [13]
  zone of inhibition at 1000 µg/mL: 34.3 mm
Staphylococcus aureus [24]
  zone of inhibition at 1000 µg/mL: 39.1 mm

## NNC(=O)c1ccncc1 [ISONIAZID]
Escherichia coli [1]
  diameter of the inhibition zone (DIZ): inactive
Micrococcus luteus [2]
  diameter of the inhibition zone (DIZ): inactive
Nucleic Acid [3]
  Activity: 50.8%
Klebsiella aerogenes [5]
  diameter of the inhibition zone (DIZ): inactive
Nucleic Acid [6]
  Activity: 51
[8]
  diameter of the inhibition zone (DIZ): inactive
Nucleic Acid [10]
  Activity: Active
Nucleic Acid [12]
  Kb: 2.03 ×10⁴ /M
Salmonella typhi [13]
  diameter of the inhibition zone (DIZ): inactive
Nucleic Acid [14]
  Kb: 1.6 ×10⁴ /M
Nucleic Acid [15]
  Kb: 1.6 ×10⁴ /M
Nucleic Acid [16]
  Activity: 77.1%
Nucleic Acid [19]
  Activity: Active
Nucleic Acid [20]
  Kb: 1.42 ×10⁴ /M
Artemia
  LC50: 1070 µg/mL (≈ 7840 µM)
Nucleic Acid [22]
  Activity: 8
Staphylococcus aureus [24]
  diameter of the inhibition zone (DIZ): inactive
Nucleic Acid [25]
  Activity: Active

## NNC(=O)c1cnccn1 [PYRAZINE CARBOXYLIC ACID HYDRAZIDE]
Escherichia coli [1]
  diameter of the inhibition zone (DIZ): inactive
Micrococcus luteus [2]
  diameter of the inhibition zone (DIZ): inactive
Nucleic Acid [3]
  Activity: 75%
Klebsiella aerogenes [5]
  diameter of the inhibition zone (DIZ): inactive
Nucleic Acid [6]
  Activity: 44
[8]
  diameter of the inhibition zone (DIZ): inactive
Nucleic Acid [10]
  Activity: Active
Nucleic Acid [12]
  Kb: 1.7 ×10⁴ /M
Salmonella typhi [13]
  diameter of the inhibition zone (DIZ): inactive
Nucleic Acid [14]
  Kb: 1.21 ×10⁴ /M
Nucleic Acid [15]
  Kb: 1.6 ×10⁴ /M
Nucleic Acid [16]
  Activity: 33.3%
Nucleic Acid [19]
  Activity: Active
Nucleic Acid [20]
  Kb: 1.1 ×10⁴ /M
Artemia
  LC50: 313 µg/mL (≈ 2260 µM)
Nucleic Acid [26]
  Activity: inactive
Nucleic Acid [22]
  Activity: 51
Staphylococcus aureus [24]
  diameter of the inhibition zone (DIZ): inactive
Nucleic Acid [27]
  Activity: Active

## CC[C@H]1OC(=O)[C@H](C)[C@@H](O[C@H]2C[C@@](C)(OC)[C@@H](O)[C@H](C)O2)[C@H](C)[C@@H](O[C@@H]2O[C@H](C)C[C@H](N(C)C)[C@H]2O)[C@](C)(O)C[C@@H](C)/C(=N\OCOCCOC)[C@H](C)[C@@H](O)[C@]1(C)O [ROXITHROMYCIN]
Escherichia coli [1]
  zone of inhibition at 1000 µg/mL: 18.1 mm
Micrococcus luteus [2]
  zone of inhibition at 1000 µg/mL: 30.2 mm
Klebsiella aerogenes [5]
  zone of inhibition at 1000 µg/mL: 31.2 mm
[8]
  zone of inhibition at 1000 µg/mL: 18.2 mm
Salmonella typhi [13]
  zone of inhibition at 1000 µg/mL: 27.9 mm
Staphylococcus aureus [24]
  zone of inhibition at 1000 µg/mL: 32 mm
